According to ChEMBL document CHEMBL4622983, “Structure-Activity Relationship Studies of α-Ketoamides as Inhibitors of the Phospholipase A and Acyltransferase Enzyme Family” (J Med Chem, 2020):
Active and inactive are the calls of the source. The rule behind the calls is not given here.

Key:
[1] = target: T1, Phospholipase A and acyltransferase 5 (Homo sapiens, UniProt Q96KN8); assay: Inhibition of full-length C-terminal FLAG-tagged human PLAAT5 expressed in HEK293T cell lysate preincubated for 30 mins followed by MB064 addition and measured after 20 mins by SDS-PAGE based ABPP analysis; assay type: cell-free, HEK-293T
T1 sequence (Q96KN8 whole entry): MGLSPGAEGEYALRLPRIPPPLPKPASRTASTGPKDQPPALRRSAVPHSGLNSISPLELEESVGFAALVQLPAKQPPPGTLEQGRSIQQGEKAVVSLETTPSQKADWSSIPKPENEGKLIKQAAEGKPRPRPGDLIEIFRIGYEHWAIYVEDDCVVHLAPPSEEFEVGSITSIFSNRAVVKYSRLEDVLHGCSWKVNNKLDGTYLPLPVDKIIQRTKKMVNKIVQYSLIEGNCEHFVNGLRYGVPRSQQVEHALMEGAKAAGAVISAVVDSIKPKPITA
Method in brief: (§1)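 Dose–response competitive ABPP on cytosol only, from HEK293T overexpressing FLAG-tagged PLAAT. Inhibitor 30 min rt, then MB064 20 min rt. PLAAT2 0.25 μg/μL with 250 nM probe; PLAAT3 0.5 μg/μL with 250 nM; PLAAT4 and PLAAT5 1 μg/μL with 500 nM. Fluorescence normalized to Coomassie. IC50 from curves, reported as pIC50 ± SEM, n = 3.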

[2] = target: T2, Phospholipase A and acyltransferase 4 (Homo sapiens, UniProt Q9UL19); assay: Inhibition of full-length C-terminal FLAG-tagged human PLAAT4 expressed in HEK293T cell lysate preincubated for 30 mins followed by MB064 addition and measured after 20 mins by SDS-PAGE based ABPP analysis; assay type: cell-free, HEK-293T; method in brief: as §1
T2 sequence (Q9UL19 whole entry): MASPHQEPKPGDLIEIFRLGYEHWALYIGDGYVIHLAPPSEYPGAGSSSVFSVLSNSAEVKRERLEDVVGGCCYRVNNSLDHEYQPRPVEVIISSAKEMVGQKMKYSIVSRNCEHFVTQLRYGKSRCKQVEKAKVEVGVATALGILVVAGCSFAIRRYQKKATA

[3] = target: Diacylglycerol lipase-alpha (Mus musculus) (UniProt Q6WQJ1); assay: Inhibition of mouse brain membrane DAGLalpha assessed as enzyme remaining activity at 10 uM preincubated for 30 mins followed by MB064 or FP-TAMRA addition and measured after 15 mins by SDS-PAGE based ABPP analysis relative to control; assay type: cell membranes
Method in brief: (§2)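 Mouse brain membrane proteome (2 μg/μL) preincubated with 10 μM inhibitor for 30 min at rt. Then MB064 250 nM or FP-TAMRA 500 nM for 15 min at rt. Resolved on 10% SDS-PAGE, fluorescence normalized to Coomassie. Reported as % remaining activity ± SD, n = 3.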

[4] = target: Monoglyceride lipase (Homo sapiens) (UniProt Q99685); assay: Inhibition of human MAGL expressed in HEK293 cells assessed as enzyme remaining activity at 10 uM measured by natural substrate-based fluorescence assay relative to control
[5] = target: T3, Phospholipase A and acyltransferase 2 (Homo sapiens) (UniProt Q9NWW9); assay: Inhibition of full-length C-terminal FLAG-tagged human PLAAT2 expressed in human U2OS cells assessed as reduction in absolute N-palmitoleoylethanolamine level at 10 uM incubated for 4 hrs by LC-MS/MS analysis; assay type: cell-based
T3 sequence (whole entry): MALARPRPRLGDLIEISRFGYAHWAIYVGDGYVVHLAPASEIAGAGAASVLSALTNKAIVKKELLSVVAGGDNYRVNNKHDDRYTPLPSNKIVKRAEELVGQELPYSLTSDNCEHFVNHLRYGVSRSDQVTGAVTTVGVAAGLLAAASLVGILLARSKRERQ
Method in brief: (§3)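 U2OS cells transfected with PLAAT2, PLAAT5 or empty vector (PEI, 1:5 plasmid/PEI). At 24 h, switched to serum-free medium with 10 μM compound (0.1% DMSO) or DMSO for 4 h at 37 °C. Pellets extracted with MTBE against deuterated internal standards. NAEs, 2-AG and free fatty acids quantified by LC–MS/MS, normalized to live cell count. Four biological replicates; one-way ANOVA.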

[6] = target: Fatty-acid amide hydrolase 1 (Mus musculus) (UniProt O08914); assay: Inhibition of mouse brain membrane FAAH assessed as enzyme remaining activity at 10 uM preincubated for 30 mins followed by MB064 or FP-TAMRA addition and measured after 15 mins by SDS-PAGE based ABPP analysis relative to control; assay type: cell membranes; method in brief: as §2
U2OS [7] = assay: Downregulation of N-stearoylethanolamine level in human U2OS cells at 10 uM after 4 hrs by LC-MS/MS analysis; assay type: functional, cell-based; method in brief: as §3
[8] = target: T3, Phospholipase A and acyltransferase 2 (Homo sapiens); assay: Inhibition of full-length C-terminal FLAG-tagged human PLAAT2 expressed in human U2OS cells assessed as reduction in absolute N-stearoylethanolamine level at 10 uM incubated for 4 hrs by LC-MS/MS analysis; assay type: cell-based; method in brief: as §3
[9] = target: T4, Phospholipase A and acyltransferase 3 (Homo sapiens, UniProt P53816); assay: Inhibition of full-length C-terminal FLAG-tagged human PLAAT3 expressed in HEK293T cell lysate preincubated for 30 mins followed by MB064 addition and measured after 20 mins by SDS-PAGE based ABPP analysis; assay type: cell-free, HEK-293T; method in brief: as §1
T4 sequence (P53816 whole entry): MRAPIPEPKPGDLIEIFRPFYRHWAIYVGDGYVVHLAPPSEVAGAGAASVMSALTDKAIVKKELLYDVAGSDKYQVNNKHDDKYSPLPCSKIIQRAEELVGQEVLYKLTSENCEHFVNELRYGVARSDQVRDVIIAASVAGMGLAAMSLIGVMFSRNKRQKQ

[10] = target: Diacylglycerol lipase-beta (Mus musculus) (UniProt Q91WC9); assay: Inhibition of mouse brain membrane DAGLbeta assessed as enzyme remaining activity at 10 uM preincubated for 30 mins followed by MB064 or FP-TAMRA addition and measured after 15 mins by SDS-PAGE based ABPP analysis relative to control; assay type: cell membranes; method in brief: as §2
[11] = target: T5, Phospholipase A and acyltransferase 5 (Homo sapiens) (UniProt Q96KN8); assay: Inhibition of full-length C-terminal FLAG-tagged human PLAAT5 expressed in human U2OS cells assessed as reduction in anandamide level at 10 uM incubated for 4 hrs by LC-MS/MS analysis relative to control; assay type: cell-based; method in brief: as §3
T5 sequence (whole entry): T1 sequence (Q96KN8 whole entry)

[12] = target: T5, Phospholipase A and acyltransferase 5 (Homo sapiens); assay: Inhibition of full-length C-terminal FLAG-tagged human PLAAT5 expressed in human U2OS cells assessed as reduction in absolute N-palmitoylethanolamine level at 10 uM incubated for 4 hrs by LC-MS/MS analysis; assay type: cell-based; method in brief: as §3
[13] = target: T3, Phospholipase A and acyltransferase 2 (Homo sapiens); assay: Inhibition of full-length C-terminal FLAG-tagged human PLAAT2 expressed in human U2OS cells assessed as reduction in arachidonic acid level at 10 uM incubated for 4 hrs by LC-MS/MS analysis; assay type: cell-based; method in brief: as §3
U2OS [14] = assay: Downregulation of N-palmitoleoylethanolamine level in human U2OS cells at 10 uM after 4 hrs by LC-MS/MS analysis; assay type: functional, cell-based; method in brief: as §3

Monoglyceride lipase (Homo sapiens), sequence (Q99685 whole entry): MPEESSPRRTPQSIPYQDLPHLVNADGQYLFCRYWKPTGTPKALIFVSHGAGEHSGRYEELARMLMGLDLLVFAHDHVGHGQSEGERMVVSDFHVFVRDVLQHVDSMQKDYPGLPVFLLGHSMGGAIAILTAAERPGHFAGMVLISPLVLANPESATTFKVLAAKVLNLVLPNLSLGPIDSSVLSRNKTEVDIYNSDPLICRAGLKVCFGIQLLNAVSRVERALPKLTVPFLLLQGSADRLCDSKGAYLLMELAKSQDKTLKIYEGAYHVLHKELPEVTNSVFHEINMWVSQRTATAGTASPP
Fatty-acid amide hydrolase 1 (Mus musculus), sequence (O08914 whole entry): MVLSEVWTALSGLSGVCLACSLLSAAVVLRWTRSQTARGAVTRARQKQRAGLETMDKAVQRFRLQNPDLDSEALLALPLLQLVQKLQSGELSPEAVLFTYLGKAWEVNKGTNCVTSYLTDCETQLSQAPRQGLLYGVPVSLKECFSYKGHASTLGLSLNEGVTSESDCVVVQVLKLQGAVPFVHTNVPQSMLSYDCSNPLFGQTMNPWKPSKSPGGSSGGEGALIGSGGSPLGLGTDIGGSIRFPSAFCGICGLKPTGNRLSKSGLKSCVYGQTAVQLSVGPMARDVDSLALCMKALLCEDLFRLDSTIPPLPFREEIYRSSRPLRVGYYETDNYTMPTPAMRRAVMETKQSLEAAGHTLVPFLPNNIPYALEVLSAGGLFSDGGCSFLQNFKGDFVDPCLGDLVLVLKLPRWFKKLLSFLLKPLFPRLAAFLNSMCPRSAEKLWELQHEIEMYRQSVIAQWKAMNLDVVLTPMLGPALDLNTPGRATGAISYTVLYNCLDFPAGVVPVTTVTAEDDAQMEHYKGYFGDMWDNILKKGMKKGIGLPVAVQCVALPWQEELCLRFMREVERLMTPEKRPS
Diacylglycerol lipase-alpha (Mus musculus), sequence (Q6WQJ1 whole entry): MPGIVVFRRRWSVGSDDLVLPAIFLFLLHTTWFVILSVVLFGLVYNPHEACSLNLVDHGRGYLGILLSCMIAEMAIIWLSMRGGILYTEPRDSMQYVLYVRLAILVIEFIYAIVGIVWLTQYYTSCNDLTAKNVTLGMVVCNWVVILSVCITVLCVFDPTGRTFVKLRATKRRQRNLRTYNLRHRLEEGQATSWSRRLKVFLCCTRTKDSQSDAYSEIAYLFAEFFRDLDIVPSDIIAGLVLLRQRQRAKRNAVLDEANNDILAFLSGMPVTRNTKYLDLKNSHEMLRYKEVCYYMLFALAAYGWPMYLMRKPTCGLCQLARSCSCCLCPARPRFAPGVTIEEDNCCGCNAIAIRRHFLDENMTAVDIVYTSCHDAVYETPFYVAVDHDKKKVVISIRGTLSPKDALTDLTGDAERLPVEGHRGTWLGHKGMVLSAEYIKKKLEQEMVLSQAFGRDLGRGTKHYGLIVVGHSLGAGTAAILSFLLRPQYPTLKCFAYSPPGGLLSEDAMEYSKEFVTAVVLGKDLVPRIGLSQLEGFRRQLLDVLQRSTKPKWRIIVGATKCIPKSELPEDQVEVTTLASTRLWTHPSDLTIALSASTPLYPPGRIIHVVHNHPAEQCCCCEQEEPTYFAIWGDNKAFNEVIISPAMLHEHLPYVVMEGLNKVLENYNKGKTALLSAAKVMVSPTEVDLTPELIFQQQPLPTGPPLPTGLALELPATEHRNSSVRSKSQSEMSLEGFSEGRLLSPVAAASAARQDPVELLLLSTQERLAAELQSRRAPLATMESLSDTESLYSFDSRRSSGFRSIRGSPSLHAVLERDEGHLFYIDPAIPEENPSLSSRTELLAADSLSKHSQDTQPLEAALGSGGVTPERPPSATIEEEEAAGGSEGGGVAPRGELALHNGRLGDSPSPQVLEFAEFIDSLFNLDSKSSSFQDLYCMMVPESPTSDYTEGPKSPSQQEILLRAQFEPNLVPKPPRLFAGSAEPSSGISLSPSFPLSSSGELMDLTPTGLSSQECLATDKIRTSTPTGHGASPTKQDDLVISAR
Diacylglycerol lipase-beta (Mus musculus), sequence (Q91WC9 whole entry): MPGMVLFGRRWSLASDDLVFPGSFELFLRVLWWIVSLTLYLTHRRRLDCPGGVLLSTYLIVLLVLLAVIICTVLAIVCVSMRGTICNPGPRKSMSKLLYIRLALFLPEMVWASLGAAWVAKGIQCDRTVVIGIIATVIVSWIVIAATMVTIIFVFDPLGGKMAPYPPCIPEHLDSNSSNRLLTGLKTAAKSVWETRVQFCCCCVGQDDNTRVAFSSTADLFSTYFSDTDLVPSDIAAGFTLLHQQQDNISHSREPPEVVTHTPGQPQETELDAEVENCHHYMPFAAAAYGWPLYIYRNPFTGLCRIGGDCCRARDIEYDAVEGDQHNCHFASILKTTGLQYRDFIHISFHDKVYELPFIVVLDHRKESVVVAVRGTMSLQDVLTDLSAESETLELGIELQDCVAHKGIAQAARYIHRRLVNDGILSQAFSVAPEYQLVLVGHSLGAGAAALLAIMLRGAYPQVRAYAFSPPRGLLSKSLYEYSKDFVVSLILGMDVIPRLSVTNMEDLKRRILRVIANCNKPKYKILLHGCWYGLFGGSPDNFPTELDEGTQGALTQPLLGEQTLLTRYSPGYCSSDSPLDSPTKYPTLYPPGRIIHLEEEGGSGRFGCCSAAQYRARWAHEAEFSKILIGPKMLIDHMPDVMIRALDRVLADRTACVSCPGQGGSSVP

Compound `O=C(CCCc1ccccc1)C(=O)NCCc1ccc(Oc2ccccc2)cc1` has an IC50 [1] of 0.0398 µM, an IC50 [2] of 0.0501 µM and an Activity [3] of 97%. The Activity [4] was 105%, the inhibition [5] was “Active” and the Activity [6] was 108%. For the same compound, the inhibition (U2OS [7]) was “inactive”, the inhibition [8] was “Active” and the IC50 [9] was 0.251 µM. The Activity [10] was 83%, the fold change (FC) [11] was 2 and the inhibition [12] was “Active”. For the same compound, the inhibition [13] was “inactive” and the inhibition (U2OS [14]) was “inactive”.
